# Results collected from several papers.
# Protocols differ between the studies behind these lines.
# Target: Protein kinase C eta type (PRKCH, Homo sapiens, UniProt P24723)
SMILES,read-out,action,technique,tested at,measurement,value
Cn1cncc1[C@](O)(COc1ccc(C#N)cc1-c1ccc(OC(F)(F)F)cc1)c1ccc(C#N)cc1,cell-free assay,,competition with immobilised ligand,1 µM,remaining binding,94%
Cc1nn(C)cc1-c1nc2c(N3CCN(Cc4ccc(Cl)cc4)CC3)c(Cl)cnc2[nH]1,binding,,competition with immobilised ligand,1 µM,remaining binding,100%
Nc1ncc(-c2nc(N3CCOCC3)nc(N3CCOCC3)n2)c(C(F)F)n1,cell-free assay,,competition with immobilised ligand,10 µM,remaining binding,91%
COc1cc(Nc2ncc(F)c(Nc3ccc4c(n3)NC(=O)C(C)(C)O4)n2)cc(OC)c1OC,binding,,,10 µM,inhibition,0%
Cn1cc(-c2cc(F)cc(N3CCn4c(cc5c4CCCC5)C3=O)c2CO)cc(Nc2ccc(N3CCN(C4COC4)CC3)cn2)c1=O,enzyme activity,inhibitor,,0.1 µM,inhibition,4%
N#CC1(c2ccccn2)CCN(Cc2cc(C(=O)O)c(=O)n3ccccc23)CC1,cell-free assay,,competition with immobilised ligand,1 µM,remaining binding,100%
COc1ncccc1-c1cnn2ccc(N3CCN(C(=O)OC(C)C)CC3)nc12,binding,,competition with immobilised ligand,1 µM,remaining binding,49%
Cn1cc(-c2cccc(N3CCc4c(sc5c4CC(C)(C)C5)C3=O)c2CO)cc(Nc2ccncn2)c1=O,enzyme activity,inhibitor,,1 µM,inhibition,20%
